# Tests used:
# Mus musculus [1] = assay: Anticonvulsant activity in mouse assessed as protection against strychnine-induced seizure at 1 mmol/kg, ip administered 30 min prior to strychnine-challenge measured after 60 mins relative to control; type: functional
# Mus musculus [2] = assay: Anticonvulsant activity in mouse assessed as protection against maximal electroshock-induced seizure at 1 mmol/kg, ip administered 30 min prior to maximal electroshock-challenge measured after 60 mins relative to control; type: functional
# Mus musculus [3] = assay: Anticonvulsant activity in mouse assessed as protection against pentylenetetrazol-induced seizure at 1 mmol/kg, ip administered 30 min prior to pentylenetetrazol-challenge measured after 60 mins relative to control; type: functional
# Mus musculus [4] = assay: Anticonvulsant activity in mouse assessed as protection against picrotoxin-induced seizure at 1 mmol/kg, ip administered 30 min prior to picrotoxin-challenge measured after 60 mins relative to control; type: functional
# [5] = Therapeutic index, ratio of LD50 for mouse to ED50 for pentylenetetrazol-induced seizure in mouse; type: organism-based; conditions: in vivo, read-out: Ratio LD50/ED50
# How it was run: (§1)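 In mice, LD50 is the dose causing 50% mortality. ED50 is the dose protecting 50% of mice against pentylenetetrazole-induced seizures. Therapeutic index = LD50/ED50.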
# Mus musculus [6] = species on record: Mus musculus; assay: Protective index, ratio of TD50 for mouse to ED50 for pentylenetetrazol-induced seizure in mouse; type: functional
# How it was run: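 Mice. Index is TD50/ED50. TD50 is the dose causing minimal neurological toxicity in 50% of mice in the Chimney test. ED50 is the dose protecting 50% of mice against pentylenetetrazole-induced seizures. Both are estimated from testing at several doses.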
# [7] = Toxicity in ip dose mouse assessed as mortality; type: organism-based; conditions: in vivo; how it was run: as §1
# [8] = Neurotoxicity in ip dosed mouse assessed as impaired motor coordination administered 30 mins prior to test by chimney test; type: toxicity, organism-based; conditions: in vivo
# How it was run: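 Mice, Chimney test. TD50 is the dose that produces minimal neurological toxicity (impaired motor coordination) in 50% of animals, estimated from testing at several doses.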
# Mus musculus [9] = assay: Anticonvulsant activity in ip dosed mouse assessed as protection against pentylenetetrazol-induced seizure administered 30 min prior to pentylenetetrazol-challenge measured after 60 mins; type: functional
# How it was run: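 Mice received several doses for quantification. ED50 taken as the dose protecting 50% of mice against pentylenetetrazol-induced seizures.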
# SNB-75 = assay: Growth inhibition of human SNB75 cells at 10 uM relative to control; type: functional; conditions: read-out: GI
# How it was run: (§2)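 Single-dose screen across the 60-cell-line human tumor panel at 10 μM. Growth inhibition is reported as a percentage, taken as 100 minus the % growth relative to untreated control.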
# A549 = assay: Growth inhibition of human A549 cells at 10 uM relative to control; type: functional; conditions: read-out: GI
# How it was run: (§3)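 Each cell line in a 60-line human tumour panel exposed to one 10 μM concentration. Growth inhibition percentage computed as 100 minus the percentage activity relative to control.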
# NCI-H23 = assay: Growth inhibition of human NCI-H23 cells at 10 uM relative to control; type: functional; conditions: read-out: GI; how it was run: as §3
# K562 = assay: Growth inhibition of human K562 cells at 10 uM relative to control; type: functional; conditions: read-out: GI; how it was run: as §3
# UACC-62 = assay: Growth inhibition of human UACC62 cells at 10 uM relative to control; type: functional; conditions: read-out: GI; how it was run: as §2
# SF-539 = assay: Growth inhibition of human SF539 cells at 10 uM relative to control; type: functional; conditions: read-out: GI; how it was run: as §3
# OVCAR-8 = assay: Growth inhibition of human OVCAR8 cells at 10 uM relative to control; type: functional; conditions: read-out: GI; how it was run: as §3
# RPMI-8226 = assay: Growth inhibition of human RPMI8226 cells at 10 uM relative to control; type: functional; conditions: read-out: GI; how it was run: as §3
# HL-60(TB) = assay: Growth inhibition of human HL-60(TB) cells at 10 uM relative to control; type: functional; conditions: read-out: GI
# How it was run: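 Single-dose screen at 10 μM across the 60-cell-line tumour panel. Percent growth inhibition = 100 minus percent growth activity relative to untreated control.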
# CAKI-1 = assay: Growth inhibition of human CAKI-1 cells at 10 uM relative to control; type: functional; conditions: read-out: GI; how it was run: as §3
# NCI-H226 = assay: Growth inhibition of human NCI-H226 cells at 10 uM relative to control; type: functional; conditions: read-out: GI; how it was run: as §3
# HT-29 = assay: Growth inhibition of human HT-29 cells at 10 uM relative to control; type: functional; conditions: read-out: GI; how it was run: as §3
# [10] = Growth inhibition of human Hs 578T cells at 10 uM relative to control; type: functional; conditions: read-out: GI; how it was run: as §3
# HCT-116 = assay: Growth inhibition of human HCT116 cells at 10 uM relative to control; type: functional; conditions: read-out: GI; how it was run: as §3
# CCRF-CEM = assay: Growth inhibition of human CCRF-CEM cells at 10 uM relative to control; type: functional; conditions: read-out: GI; how it was run: as §3
# EKVX = assay: Growth inhibition of human EKVX cells at 10 uM relative to control; type: functional; conditions: read-out: GI; how it was run: as §3
# HCC 2998 = assay: Growth inhibition of human HCC2998 cells at 10 uM relative to control; type: functional; conditions: read-out: GI; how it was run: as §3
# MOLT-4 = assay: Growth inhibition of human MOLT4 cells at 10 uM relative to control; type: functional; conditions: read-out: GI; how it was run: as §3
# A498 = assay: Growth inhibition of human A498 cells at 10 uM relative to control; type: functional; conditions: read-out: GI; how it was run: as §3
# NCI-H522 = assay: Growth inhibition of human NCI-H522 cells at 10 uM relative to control; type: functional; conditions: read-out: GI; how it was run: as §3
# SK-MEL-28 = assay: Growth inhibition of human SK-MEL-28 cells at 10 uM relative to control; type: functional; conditions: read-out: GI; how it was run: as §3
# UO-31 = assay: Growth inhibition of human UO31 cells at 10 uM relative to control; type: functional; conditions: read-out: GI; how it was run: as §2
# SNB-19 = assay: Growth inhibition of human SNB19 cells at 10 uM relative to control; type: functional; conditions: read-out: GI; how it was run: as §2
# PC-3 = assay: Growth inhibition of human PC3 cells at 10 uM relative to control; type: functional; conditions: read-out: GI; how it was run: as §3
# U-251 = assay: Growth inhibition of human U251 cells at 10 uM relative to control; type: functional; conditions: read-out: GI; how it was run: as §2
# SF-295 = assay: Growth inhibition of human SF295 cells at 10 uM relative to control; type: functional; conditions: read-out: GI; how it was run: as §3
smiles,measurement,setting,value
Cc1ccccc1-n1c(C)nc2cc(/N=C/c3ccccc3)ccc2c1=O,Activity,Mus musculus [1],0%
same,Activity,Mus musculus [2],50%
same,Activity,Mus musculus [3],0%
Cc1ccccc1-n1c(C)nc2cc(/N=C/c3ccc(F)cc3)ccc2c1=O,Activity,Mus musculus [4],75%
same,Activity,Mus musculus [1],0%
same,selectivity ratio,[5],5.5
same,Activity,Mus musculus [2],100%
same,Ratio TD50/ED50,Mus musculus [6],3
same,Activity,Mus musculus [3],100%
same,LD50,[7],1710 µmol/kg
same,TD50 at 0.5 h,[8],930 µmol/kg
same,ED50,Mus musculus [9],310 µmol/kg
Cc1ccccc1-n1c(C)nc2cc(N3C(=O)C=CC3=O)ccc2c1=O,Activity,Mus musculus [1],0%
same,Activity,Mus musculus [2],33%
same,Activity,Mus musculus [3],0%
Cc1ccccc1-n1c(C)nc2cc(NS(=O)(=O)c3ccccc3)ccc2c1=O,inhibition of growth at 10 µM,SNB-75,14.8%
same,inhibition of growth at 10 µM,A549,5%
same,inhibition of growth at 10 µM,NCI-H23,5.2%
same,inhibition of growth at 10 µM,K562,10%
same,inhibition of growth at 10 µM,UACC-62,9%
same,inhibition of growth at 10 µM,SF-539,4%
same,inhibition of growth at 10 µM,OVCAR-8,5.4%
same,inhibition of growth at 10 µM,RPMI-8226,12%
same,inhibition of growth at 10 µM,HL-60(TB),4%
same,inhibition of growth at 10 µM,CAKI-1,4%
same,inhibition of growth at 10 µM,NCI-H226,2.5%
same,inhibition of growth at 10 µM,HT-29,3%
same,inhibition of growth at 10 µM,[10],3.2%
same,inhibition of growth at 10 µM,HCT-116,4%
same,inhibition of growth at 10 µM,CCRF-CEM,13%
same,inhibition of growth at 10 µM,EKVX,14.3%
same,inhibition of growth at 10 µM,HCC 2998,4%
same,inhibition of growth at 10 µM,MOLT-4,12.2%
same,inhibition of growth at 10 µM,A498,8%
same,inhibition of growth at 10 µM,NCI-H522,2.2%
same,inhibition of growth at 10 µM,SK-MEL-28,2.4%
same,inhibition of growth at 10 µM,UO-31,13.6%
same,inhibition of growth at 10 µM,SNB-19,4%
same,inhibition of growth at 10 µM,PC-3,8%
same,inhibition of growth at 10 µM,U-251,4%
same,inhibition of growth at 10 µM,SF-295,9%
Cc1ccccc1-n1c(C)nc2cc(/N=C/c3ccco3)ccc2c1=O,Activity,Mus musculus [1],0%
same,Activity,Mus musculus [2],50%
same,Activity,Mus musculus [3],0%
Cc1ccc(S(=O)(=O)Nc2ccc3c(=O)n(-c4ccccc4C)c(C)nc3c2)cc1,Activity,Mus musculus [1],0%
same,Activity,Mus musculus [2],0%
same,Activity,Mus musculus [3],66%
